Experimental data: ChEMBL document CHEMBL4118114 (Bioorg Med Chem, 2018); call rule not given here
Starred links: 1 amine or outer side, 2 acyl side, 3 side chain; linkers in the order of their positions; H or OH if unused. Positions of bridges follow the written chain, without caps; N, C: chain ends. Non-standard residues stand in square brackets, D forms with d. Residues, ends and D or L forms follow the SMILES beside them. oXylylene = c1ccc(C[*:2])c(C[*:1])c1; X1 = O=C(CCC[*:2])[*:1]; Mpa = O=C(O)CCS

Key:
[1] = organism: Homo sapiens; test: Selectivity index, ratio of IC50 for human liver vasopressin V1a receptor to IC50 for human mammary gland oxytocin receptor
[2] = biological target: T1, Vasopressin V1a receptor (Homo sapiens, UniProt P37288); test: Agonist activity at human liver vasopressin V1a receptor expressed in CHO cells assessed as increase in intracellular calcium flux measured for 5 mins by Fluo-4-AM dye based FLIPR assay; assay type: functional, cell-based
Outline: (§1)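 Stably transfected CHO lines, one human receptor each, grown in F-12K with 10% FBS, geneticin 200 µg/mL, 37 °C, 10% CO2. Plated 50,000 cells/well for 24 h, then loaded 60 min with 2 µM Fluo-4-AM. Compound dilution series added on FLIPR and calcium signal recorded 5 min for agonist activity. Each compound tested at least 3 times in duplicate.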

[3] = biological target: T1, Vasopressin V1a receptor; test: Antagonist activity at human liver vasopressin V1a receptor expressed in CHO cells assessed as inhibition of agonist-induced intracellular calcium flux preincubated for 20 mins followed by AVP addition measured for 5 mins by Fluo-4-AM dye based FLIPR assay; assay type: functional, cell-based
Outline: (§2)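 CHO cells stably expressing the relevant human receptor, plated 24 h, loaded 60 min with 2 µM Fluo-4-AM and read on FLIPR. […] IC50 came from a variable-slope single-site competition fit of normalized fluorescence. At least 3 runs in duplicate.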

[4] = biological target: T2, Vasopressin V2 receptor (Homo sapiens, UniProt P30518); test: Antagonist activity at human kidney vasopressin V2 receptor expressed in CHO cells assessed as inhibition of agonist-induced intracellular calcium flux preincubated for 20 mins followed by AVP addition measured for 5 mins by Fluo-4-AM dye based FLIPR assay; assay type: functional, cell-based
Outline: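 CHO cells stably expressing the relevant human receptor, plated 24 h, loaded 60 min with 2 µM Fluo-4-AM and read on FLIPR. IC50 came from a variable-slope single-site competition fit of normalized fluorescence. At least 3 runs in duplicate.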

[5] = organism: Homo sapiens; test: Selectivity index, ratio of Ki for human liver vasopressin V1a receptor to Ki for human mammary gland oxytocin receptor
Outline: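 Ratio of binding Ki from the radioligand displacement assays, calculated as the strongest AVP receptor subtype binding value divided by the OTR value.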

[6] = biological target: T3, Oxytocin receptor (Homo sapiens, UniProt P30559); test: Displacement of [3H]OT from human mammary gland oxytocin receptor expressed in HEK293 cell membrane after 1 hr by scintillation counting method; assay type: cell membranes
T3 sequence (P30559 whole entry): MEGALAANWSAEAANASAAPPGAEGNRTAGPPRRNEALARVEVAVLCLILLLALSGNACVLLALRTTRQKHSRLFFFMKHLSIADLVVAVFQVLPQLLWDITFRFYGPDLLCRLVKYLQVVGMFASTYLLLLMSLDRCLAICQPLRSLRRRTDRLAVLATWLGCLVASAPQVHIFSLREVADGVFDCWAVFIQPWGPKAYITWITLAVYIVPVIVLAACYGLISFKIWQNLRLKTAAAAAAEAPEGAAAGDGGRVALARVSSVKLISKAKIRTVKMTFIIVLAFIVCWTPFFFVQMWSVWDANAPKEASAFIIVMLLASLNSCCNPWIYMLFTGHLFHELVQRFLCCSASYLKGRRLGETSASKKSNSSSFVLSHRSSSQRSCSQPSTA
Outline: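 Membranes from a stable HEK clone expressing human OTR cloned from mammary gland RNA. Filtration binding with 1 nM final [3H]OT in 50 mM Tris, 5 mM MgCl2, 0.1% BSA, pH 7.4, for 1 h at room temperature. GF/C filters, washed 5 times ice-cold. Ki by Cheng-Prusoff. Three experiments in duplicate.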

[7] = biological target: T3, Oxytocin receptor; test: Antagonist activity at human mammary gland oxytocin receptor expressed in CHO cells assessed as inhibition of agonist-induced intracellular calcium flux preincubated for 20 mins followed by oxytocin addition measured for 5 mins by Fluo-4-AM dye based FLIPR assay; assay type: functional, cell-based; outline: as §2
[8] = biological target: T4, Vasopressin V1b receptor (Homo sapiens, UniProt P47901); test: Displacement of [3H]AVP from human vasopressin V1b receptor expressed in HEK293 cell membrane after 1 hr by scintillation counting method; assay type: cell membranes
T4 sequence (P47901 whole entry): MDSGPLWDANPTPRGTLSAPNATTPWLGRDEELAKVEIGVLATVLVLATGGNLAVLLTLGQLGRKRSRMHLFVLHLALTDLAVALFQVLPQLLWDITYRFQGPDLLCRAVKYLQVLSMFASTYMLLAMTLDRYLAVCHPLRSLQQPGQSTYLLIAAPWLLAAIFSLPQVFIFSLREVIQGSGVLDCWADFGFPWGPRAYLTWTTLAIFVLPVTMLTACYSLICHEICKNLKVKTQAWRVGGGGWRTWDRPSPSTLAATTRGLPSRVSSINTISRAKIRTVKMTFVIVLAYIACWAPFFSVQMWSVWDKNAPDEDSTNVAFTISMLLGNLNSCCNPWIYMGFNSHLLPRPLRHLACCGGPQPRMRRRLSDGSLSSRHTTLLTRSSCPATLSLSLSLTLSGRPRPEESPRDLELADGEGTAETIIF

[9] = biological target: T3, Oxytocin receptor; test: (§3) Agonist activity at human mammary gland oxytocin receptor expressed in CHO cells assessed as increase in intracellular calcium flux measured for 5 mins by Fluo-4-AM dye based FLIPR assay; assay type: functional, cell-based; outline: as §1
[10] = organism: Homo sapiens; test: Selectivity index, ratio of Ki for human mammary gland oxytocin receptor to Ki for human liver vasopressin V1a receptor
Outline: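 Ratio of binding Ki from the radioligand displacement assays, calculated as the OTR binding value divided by the V1a value.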

[11] = biological target: T1, Vasopressin V1a receptor; test: Displacement of [3H]AVP from human liver vasopressin V1a receptor expressed in HEK293 cell membrane after 1 hr by scintillation counting method; assay type: cell membranes
Outline: (§4)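 Membranes from transiently transfected HEK293 cells. Receptors were cloned from human liver (V1a) or kidney (V2) RNA. SPA assay with yttrium silicate beads in 50 mM Tris, 120 mM NaCl, 5 mM KCl, 2 mM CaCl2, 10 mM MgCl2. 4 nM [3H]AVP added, compound in 2% DMSO, 1 h at room temperature. Ki by Cheng-Prusoff. Three experiments in duplicate.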

[12] = organism: Homo sapiens; test: Selectivity index, ratio of IC50 for human mammary gland oxytocin receptor to IC50 for human liver vasopressin V1a receptor
[13] = biological target: T4, Vasopressin V1b receptor; test: Agonist activity at human vasopressin V1b receptor expressed in CHO cells assessed as increase in intracellular calcium flux measured for 5 mins by Fluo-4-AM dye based FLIPR assay; assay type: functional, cell-based
[14] = biological target: T4, Vasopressin V1b receptor; test: Antagonist activity at human vasopressin V1b receptor expressed in CHO cells assessed as inhibition of agonist-induced intracellular calcium flux preincubated for 20 mins followed by AVP addition measured for 5 mins by Fluo-4-AM dye based FLIPR assay; assay type: functional, cell-based; outline: as §2
[15] = biological target: T2, Vasopressin V2 receptor; test: Displacement of [3H]AVP from human kidney vasopressin V2 receptor expressed in HEK293 cell membrane after 1 hr by scintillation counting method; assay type: cell membranes; outline: as §4
[16] = biological target: T2, Vasopressin V2 receptor; test: Agonist activity at human kidney vasopressin V2 receptor expressed in CHO cells assessed as increase in intracellular calcium flux measured for 5 mins by Fluo-4-AM dye based FLIPR assay; assay type: functional, cell-based; outline: as §1
[17] = Thermal stability of the compound at 50 degC at 0.5 mg/ml after 10 days by LC-MS analysis; assay type: physicochemical; settings: 240 h
Outline: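 Peptides dissolved in water at 0.5 mg/mL and held at 50 °C. After 10 days, aliquots were analysed by direct-injection LC-MS. Remaining peptide was expressed as a percentage of the corresponding peak before heating.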

[18] = biological target: T5, Oxytocin receptor (Homo sapiens) (UniProt P30559); test: as §3; assay type: functional, cell-based; outline: as §1
T5 sequence (whole entry): T3 sequence (P30559 whole entry)

[19] = Half life in Sherman rat plasma; assay type: ADME, cell-free

T2 sequence (P30518 whole entry): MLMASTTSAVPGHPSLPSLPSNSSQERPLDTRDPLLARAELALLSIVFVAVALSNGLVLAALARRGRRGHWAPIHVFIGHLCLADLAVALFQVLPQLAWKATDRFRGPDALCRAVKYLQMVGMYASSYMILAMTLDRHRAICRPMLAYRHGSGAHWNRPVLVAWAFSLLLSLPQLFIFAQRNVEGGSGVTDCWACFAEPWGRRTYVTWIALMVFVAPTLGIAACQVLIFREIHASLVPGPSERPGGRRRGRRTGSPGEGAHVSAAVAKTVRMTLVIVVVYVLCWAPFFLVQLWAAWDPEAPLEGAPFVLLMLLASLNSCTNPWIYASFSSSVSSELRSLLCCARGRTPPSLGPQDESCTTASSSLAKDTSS
T1 sequence (P37288 whole entry): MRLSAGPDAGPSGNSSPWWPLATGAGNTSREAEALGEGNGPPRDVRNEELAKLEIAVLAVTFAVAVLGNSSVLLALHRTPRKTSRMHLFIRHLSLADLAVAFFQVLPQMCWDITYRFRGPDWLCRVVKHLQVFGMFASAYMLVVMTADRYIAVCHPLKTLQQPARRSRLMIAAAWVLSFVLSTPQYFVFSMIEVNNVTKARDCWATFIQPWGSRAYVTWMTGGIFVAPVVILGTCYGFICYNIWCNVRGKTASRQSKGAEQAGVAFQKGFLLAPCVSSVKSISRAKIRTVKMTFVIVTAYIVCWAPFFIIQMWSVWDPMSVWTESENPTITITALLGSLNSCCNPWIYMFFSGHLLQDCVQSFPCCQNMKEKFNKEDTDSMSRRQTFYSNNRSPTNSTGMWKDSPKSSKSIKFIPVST

Row | SMILES | Ratio IC50 [1] | EC50 [2] [nM] | IC50 [3] [nM] | IC50 [4] | Ratio Ki [5] | Ki [6] [nM] | IC50 ([7]; read-out: IC50) [nM] | Ki [8] [nM] | EC50 [9] [nM] | Ratio Ki [10] | Ki [11] [nM] | Ratio IC50 [12] | EC50 [13] [nM] | IC50 [14] | Ki [15] [nM] | EC50 [16] [nM] | Stability [17] | IC50 ([7]; cho) | %max [18] [%] | half-life [19] [min]
1 | CC[C@H](C)[C@@H]1NC(=O)[C@H](Cc2ccc(O)cc2)NC(=O)CCSCc2ccccc2CSC[C@@H](C(=O)N2CCC[C@H]2C(=O)N[C@@H](CCCNC(=N)N)C(=O)NCC(N)=O)NC(=O)[C@H](CC(N)=O)NC(=O)[C@H](CCC(N)=O)NC1=O ([Mpa]YIQNCPRG-NH2; linker 1-6 via oXylylene) | 0.008 | > 20000 | 14 | Not Active | 0.2 | 166 | 1720 | > 6000 | > 10000 | 5.5 | 30 | 123 | 9260 | Not Active | > 6000 | 18900 | – | – | – | –
2 | CC[C@H](C)[C@@H]1NC(=O)[C@H](Cc2ccc(O)cc2)NC(=O)CCSCc2cccc(c2)CSC[C@@H](C(=O)N2CCC[C@H]2C(=O)N[C@@H](CC(C)C)C(=O)NCC(N)=O)NC(=O)[C@H](CC(N)=O)NC(=O)[C@H](CCC(N)=O)NC1=O | – | > 20000 | 4400 | – | – | 50 | – | > 6000 | 34 | – | 1680 | – | 2970 | Not Active | – | – | Stable | Not Active | 75 | –
3 | CC[C@H](C)[C@@H]1NC(=O)[C@H](Cc2ccc(O)cc2)NC(=O)CCSCc2ccccc2CSC[C@@H](C(=O)N2CCC[C@H]2C(=O)N[C@@H](CC(C)C)C(=O)NCC(N)=O)NC(=O)[C@H](CC(N)=O)NC(=O)[C@H](CCC(N)=O)NC1=O | – | > 20000 | 35 | – | – | 220 | – | > 6000 | – | – | 69 | – | 8300 | Not Active | – | – | – | Not Active | – | –

Next, values leading:

Row | Ratio IC50 [1] | EC50 [2] [nM] | IC50 [3] [nM] | IC50 [4] | Ratio Ki [5] | Ki [6] [nM] | IC50 ([7]; read-out: IC50) [nM] | Ki [8] [nM] | EC50 [9] [nM] | Ratio Ki [10] | Ki [11] [nM] | Ratio IC50 [12] | EC50 [13] [nM] | IC50 [14] | Ki [15] [nM] | EC50 [16] [nM] | Stability [17] | IC50 ([7]; cho) | %max [18] [%] | half-life [19] [min] | SMILES
4 | – | – | – | – | – | – | – | – | – | – | – | – | – | – | – | – | – | – | 45 | – | CC[C@H](C)[C@@H]1NC(=O)[C@H](Cc2ccc(OC)cc2)NC(=O)CCCSC[C@@H](C(=O)N2CCC[C@H]2C(=O)N[C@@H](CC(C)C)C(=O)NCC(N)=O)NC(=O)[C@H](CC(N)=O)NC(=O)[C@H](CCC(N)=O)NC1=O (Y(Me)IQNCPLG-NH2; linker N-5 via X1)
5 | – | – | – | – | – | – | – | – | – | – | – | – | – | – | – | – | – | – | – | 3 | CC[C@H](C)[C@@H]1NC(=O)[C@H](Cc2ccc(O)cc2)NC(=O)[C@@H](N)CSSC[C@@H](C(=O)N2CCC[C@H]2C(=O)N[C@@H](CC(C)C)C(=O)NCC(N)=O)NC(=O)[C@H](CC(N)=O)NC(=O)[C@H](CCC(N)=O)NC1=O [OXYTOCIN]
